Data reported in ChEMBL document CHEMBL4052686, “Synthesis and antibacterial activity of 5-methylphenanthridium derivatives as FtsZ inhibitors” (2017).
The source made the active and inactive calls. The calls are words filed in the database; no cut-off is given here.

Experiments:
[1] = tested on: Bacillus subtilis; assay: Antibacterial activity against penicillin-susceptible Bacillus subtilis ATCC 9372 incubated for 24 hrs by tube-dilution method; type: functional; details: ATCC 9372, 24 h
Procedure, shortened: (§1)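 MIC by tube dilution per NCCLS; B. subtilis ATCC9372, E. coli ATCC25922, P. aeruginosa ATCC27853 and S. aureus ATCC25923 are penicillin-susceptible strains.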

[2] = tested on: Escherichia coli; assay: Antibacterial activity against penicillin-susceptible Escherichia coli ATCC 25922 incubated for 24 hrs by tube-dilution method; type: functional; details: ATCC 25922, 24 h; procedure, shortened: as §1
[3] = tested on: Pseudomonas aeruginosa; assay: Antibacterial activity against penicillin-susceptible Pseudomonas aeruginosa ATCC 27853 incubated for 24 hrs by tube-dilution method; type: functional; details: ATCC 27853, 24 h; procedure, shortened: as §1
[4] = tested on: Staphylococcus aureus; assay: Antibacterial activity against penicillin-susceptible Staphylococcus aureus ATCC 25923 incubated for 24 hrs by tube-dilution method; type: functional; details: ATCC 25923, 24 h; procedure, shortened: as §1
[5] = tested on: Staphylococcus aureus; assay: Antibacterial activity against […] Staphylococcus aureus ATCC 29213 incubated for 24 hrs by tube-dilution method; type: functional; details: ATCC 29213, 24 h
Procedure, shortened: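 Broth tube-dilution MIC run as NCCLS recommends, against the […] S. aureus strain ATCC29213.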

[6] = tested on: Staphylococcus aureus; assay: Antibacterial activity against penicillin-resistant Staphylococcus aureus clinical isolates incubated for 24 hrs by tube-dilution method; type: functional
[7] = tested on: Staphylococcus epidermidis; assay: Antibacterial activity against penicillin-resistant Staphylococcus epidermidis clinical isolates incubated for 24 hrs by tube-dilution method; type: functional
[8] = tested on: Streptococcus pyogenes; assay: Antibacterial activity against penicillin-susceptible Streptococcus pyogenes clinical isolates incubated for 24 hrs by tube-dilution method; type: functional
[9] = tested on: Streptococcus pyogenes; assay: Antibacterial activity against penicillin-resistant Streptococcus pyogenes clinical isolates incubated for 24 hrs by tube-dilution method; type: functional
[10] = tested on: Bacillus subtilis; assay: Inhibition of FtsZ in penicillin-susceptible Bacillus subtilis ATCC 9372 assessed as lowest drug concentration causing inhibition of cell division incubated for 5 hrs by phase-contrast light microscopy
Procedure, shortened: (§2)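 Cell division inhibition judged from bacterial cell morphology under phase-contrast light microscopy, scored as lowest concentration altering division; penicillin-susceptible strains B. subtilis ATCC9372, E. coli ATCC25922, P. aeruginosa ATCC27853, S. aureus ATCC25923.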

[11] = tested on: Escherichia coli; assay: Inhibition of FtsZ in penicillin-susceptible Escherichia coli ATCC 25922 assessed as lowest drug concentration causing inhibition of cell division incubated for 5 hrs by phase-contrast light microscopy; procedure, shortened: as §2
[12] = tested on: Pseudomonas aeruginosa; assay: Inhibition of FtsZ in penicillin-susceptible Pseudomonas aeruginosa ATCC 27853 assessed as lowest drug concentration causing inhibition of cell division incubated for 5 hrs by phase-contrast light microscopy; procedure, shortened: as §2
[13] = tested on: Staphylococcus aureus; assay: Inhibition of FtsZ in penicillin-susceptible Staphylococcus aureus ATCC 25923 assessed as lowest drug concentration causing inhibition of cell division incubated for 5 hrs by phase-contrast light microscopy; procedure, shortened: as §2
[14] = organism: Sus scrofa; assay: Induction of porcine tubulin polymerisation at 2 times MIC for penicillin-resistant Staphylococcus aureus by fluorescence microscopy
Procedure, shortened: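 Polymerisation of mammalian tubulin measured with a commercial tubulin assay kit, read by fluorescence of the kit reporter, with paclitaxel as the positive control for enhanced polymerisation.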

[15] = tested on: Streptococcus pyogenes; assay: Potency index, ratio of MIC for oxacillin sodium to MIC for test compound against penicillin-susceptible Streptococcus pyogenes clinical isolates incubated for 24 hrs by tube-dilution method; type: functional
[16] = tested on: Streptococcus pyogenes; assay: Potency index, ratio of MIC for sanguinarine to MIC for test compound against penicillin-susceptible Streptococcus pyogenes clinical isolates incubated for 24 hrs by tube-dilution method; type: functional
[17] = tested on: Bacillus subtilis; assay: Potency index, ratio of MIC for curcumin to MIC for test compound against penicillin-susceptible Bacillus subtilis ATCC 9372 incubated for 24 hrs by tube-dilution method; type: functional
[18] = tested on: Bacillus subtilis; assay: Potency index, ratio of MIC for sanguinarine to MIC for test compound against penicillin-susceptible Bacillus subtilis ATCC 9372 incubated for 24 hrs by tube-dilution method; type: functional
[19] = tested on: Bacillus subtilis; assay: Potency index, ratio of MIC for ciprofloxaxin to MIC for test compound against penicillin-susceptible Bacillus subtilis ATCC 9372 incubated for 24 hrs by tube-dilution method; type: functional
[20] = tested on: Bacillus subtilis; assay: Potency index, ratio of MIC for oxacillin sodium to MIC for test compound against penicillin-susceptible Bacillus subtilis ATCC 9372 incubated for 24 hrs by tube-dilution method; type: functional

SMILES | MIC [1] | MIC [2] | MIC [3] | MIC [4] | MIC [5] | MIC [6] | MIC [7] | MIC [8] | MIC [9] | MIC [10] | MIC [11] | MIC [12] | MIC [13] | Activity [14] | Ratio [15] | Ratio [16] | Ratio [17] | Ratio [18] | Ratio [19] | Ratio [20]
CCCCc1ccc2c(c1)c1ccccc1c[n+]2C.[Cl-] | 4 µg/mL | > 128 µg/mL | > 128 µg/mL | 64 µg/mL | > 128 µg/mL | 8 µg/mL | > 128 µg/mL | 8 µg/mL | 8 µg/mL | 4 µg/mL | 128 µg/mL | > 128 µg/mL | 64 µg/mL | inactive | – | – | – | – | – | –
C[n+]1cc2ccccc2c2cc(Cl)ccc21.[Cl-] | 16 µg/mL | 128 µg/mL | > 128 µg/mL | > 128 µg/mL | > 128 µg/mL | 32 µg/mL | > 128 µg/mL | 32 µg/mL | 32 µg/mL | 16 µg/mL | 128 µg/mL | > 128 µg/mL | > 128 µg/mL | inactive | – | – | – | – | – | –
Cc1cccc2c3ccccc3c[n+](C)c12.[Cl-] | 4 µg/mL | > 128 µg/mL | > 128 µg/mL | 128 µg/mL | > 128 µg/mL | 4 µg/mL | 128 µg/mL | 4 µg/mL | 8 µg/mL | 4 µg/mL | > 128 µg/mL | > 128 µg/mL | 128 µg/mL | inactive | 4 | 2 | 8 | 2 | 2 | 2
Cc1onc(-c2ccccc2)c1C(=O)N[C@@H]1C(=O)N2[C@@H]1SC(C)(C)[C@@H]2C(=O)[O-].[Na+] | 8 µg/mL | 128 µg/mL | 128 µg/mL | 8 µg/mL | 128 µg/mL | > 128 µg/mL | 8 µg/mL | 1 µg/mL | 2 µg/mL | – | – | – | – | – | – | – | – | – | – | –
C[n+]1cc2ccccc2c2cc(C(F)(F)F)ccc21.[Cl-] | 128 µg/mL | > 128 µg/mL | > 128 µg/mL | 128 µg/mL | > 128 µg/mL | 128 µg/mL | 128 µg/mL | 128 µg/mL | 128 µg/mL | 64 µg/mL | > 128 µg/mL | > 128 µg/mL | 128 µg/mL | inactive | – | – | – | – | – | –
Cc1cc(C)c2c(c1)c1ccccc1c[n+]2C.[Cl-] | 4 µg/mL | > 128 µg/mL | > 128 µg/mL | 64 µg/mL | 32 µg/mL | 4 µg/mL | 128 µg/mL | 4 µg/mL | 8 µg/mL | 2 µg/mL | > 128 µg/mL | 128 µg/mL | 64 µg/mL | inactive | 4 | 2 | 8 | 2 | 2 | 2
C[n+]1cc2ccccc2c2cc(F)ccc21.[Cl-] | 16 µg/mL | > 128 µg/mL | 128 µg/mL | > 128 µg/mL | > 128 µg/mL | 32 µg/mL | > 128 µg/mL | 32 µg/mL | 32 µg/mL | 16 µg/mL | > 128 µg/mL | 128 µg/mL | > 128 µg/mL | inactive | – | – | – | – | – | –
C[n+]1cc2ccccc2c2ccccc21.[Cl-] | 16 µg/mL | > 128 µg/mL | 128 µg/mL | > 128 µg/mL | > 128 µg/mL | 32 µg/mL | > 128 µg/mL | 32 µg/mL | 32 µg/mL | 16 µg/mL | > 128 µg/mL | 128 µg/mL | > 128 µg/mL | inactive | – | – | – | – | – | –
